According to publication PMC10460140 (Angewandte Chemie (International ed. in English), 2023):
“Also recorded” adds a separate entry of the source. Where a SMILES comes first, the peptide text is derived from it. Bridges are numbered along the chain shown (N, C = ends). Roman numbers before positions name the chains, in order. Side-chain parts run from the residue outwards. [ ]: non-standard residue; d: D form. The star is where a group is joined. X1 = CN(C)c1ccc2c(-c3ccc(C(=O)*)cc3C(=O)[O-])c3ccc(=[N+](C)C)cc-3oc2c1; Biotin = O=C1N[C@H]2[C@H](CS[C@H]2CCCCC(=O)*)N1; PEG4 = NCCOCCOCCOCCOCCC(=O)O; Alloc = C=CCOC(=O)*; βAla = NCCC(=O)O

Columns and labels:
[1] = tested on: MDM2; assay: Direct binding by BLI, MDM2; details: KB2-Biotin immobilized on streptavidin tips; MDM2 7.8-1000 nM; n=2
[2] = tested on: recombinant mKlotho; assay: Pull-down of recombinant mKlotho from CaSki cell lysate; type: binding, mouse
Summary of the method: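 Recombinant mouse Klotho was spiked into lysate of CaSki cells (human cervical cancer line, minimal endogenous Klotho) at a final 100 nM. It was pulled down with biotinylated peptide. For self-competition, unlabeled peptide or scrambled control was added to the lysate. Klotho identity was checked against a KM2076 antibody pull-down by band size. Pull-down was quantified (n=2), with ANOVA.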

[3] = tested on: 12CA5; assay: Direct binding by BLI, 12CA5; details: KB2-Biotin immobilized on streptavidin tips; 12CA5 7.8-1000 nM; n=2
[4] = tested on: endogenous hKlotho; assay: Pull-down of endogenous hKlotho from HK-2 cell lysate; type: binding, human; details: probe 200 nM; 300 μg total protein; 30 min room temperature; western blot; n=2
[5] = tested on: Klotho-deficient CaSki cells; assay: Fluorescence microscopy imaging of CaSki cells; type: cell-based, human; details: KB2-TAMRA 500 nM, 5 min; fixation after treatment
[6] = tested on: HK-2 cells; assay: Co-localization with nucleus dye DAPI in HK-2 cells; type: cell-based, human; details: KB2-TAMRA 500 nM 5 min or antibody overnight, DAPI stain
Summary of the method: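 HK-2 cells labelled with fluorescent peptide probe at 500 nM for 5 min, or with anti-Klotho antibody KM2076 (overnight incubation, then permeabilisation and secondary antibody). Nuclei stained with DAPI. Co-localisation of the DAPI signal with the probe or antibody signal was quantified as a Pearson correlation coefficient.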

[7] = tested on: endogenous total hKlotho in HK-2 cells; assay: Fluorescence microscopy imaging of fixed HK-2 cells; type: cell-based, human; details: HK-2 cells transfected with KL siRNA, KB2-TAMRA 500 nM; n=5
Summary of the method: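 HK-2 cells were left untransfected, mock-transfected, or transfected with a pooled KL siRNA using RNAiMAX. They were then co-treated with TAMRA-labelled peptide (500 nM) plus WGA Alexa Fluor 350 membrane stain and fixed after treatment. Imaging used ex/em 542/597 nm for TAMRA and 390/435 nm for WGA. Normalised integrated fluorescence was quantified (n=5), with ANOVA.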

CSCC[C@H](NC(=O)[C@@H]1CCCN1C(C)=O)C(=O)N[C@@H](C)C(=O)N[C@@H](CO)C(=O)N[C@@H](CC(=O)O)C(=O)N1CCC[C@H]1C(=O)N[C@@H](CC(C)C)C(=O)NCC(=O)N[C@H](C(=O)N[C@H](C(=O)N[C@@H](CCCNC(=N)N)C(=O)N1CCC[C@H]1C(=O)N[C@@H](CCCNC(=N)N)C(=O)N[C@@H](C)C(=O)N[C@@H](CCCNC(=N)N)C(=O)N[C@@H](C)C(=O)NCCCC[C@H](NC(=O)[C@H](C)NC(=O)[C@H](CCCNC(=N)N)NC(=O)[C@H](C)NC(=O)[C@H](CCCNC(=N)N)NC(=O)[C@@H]1CCCN1C(=O)[C@H](CCCNC(=N)N)NC(=O)[C@@H](NC(=O)[C@@H](NC(=O)CNC(=O)[C@H](CC(C)C)NC(=O)[C@@H]1CCCN1C(=O)[C@H](CC(=O)O)NC(=O)[C@H](CO)NC(=O)[C@H](C)NC(=O)[C@H](CCSC)NC(=O)[C@@H]1CCCN1C(C)=O)C(C)C)C(C)C)C(=O)NCCC(=O)N[C@@H](CCCCNC(=O)CCOCCOCCOCCOCCNC(=O)CCCC[C@@H]1SC[C@@H]2NC(=O)N[C@@H]21)C(N)=O)C(C)C)C(C)C [KB2-Biotin] (I: Ac-PMASDPLGVVRPRARAK[βAla]K([PEG4-Biotin])-NH2 / II: Ac-PMASDPLGVVRPRARA; amide I:17-II:C; N-terminus assumed)
association to MDM2 (in words) [1]: no association | selectivity of pull-down (silver stain) ([2]; pull-down eluents, probe 200 nM, CaSki lysate with mKlotho 0.1 μM): only significantly enriched protein | association to 12CA5 (in words) [3]: no association | enrichment of endogenous hKlotho from HK-2 cell lysate [4]: enriched hKlotho; also recorded: significantly enriched

CSCC[C@H](NC(=O)[C@@H]1CCCN1C(C)=O)C(=O)N[C@@H](C)C(=O)N[C@@H](CO)C(=O)N[C@@H](CC(=O)O)C(=O)N1CCC[C@H]1C(=O)N[C@@H](CC(C)C)C(=O)NCC(=O)N[C@H](C(=O)N[C@H](C(=O)N[C@@H](CCCNC(=N)N)C(=O)N1CCC[C@H]1C(=O)N[C@@H](CCCNC(=N)N)C(=O)N[C@@H](C)C(=O)N[C@@H](CCCNC(=N)N)C(=O)N[C@@H](C)C(=O)NCCCC[C@H](NC(=O)[C@H](C)NC(=O)[C@H](CCCNC(=N)N)NC(=O)[C@H](C)NC(=O)[C@H](CCCNC(=N)N)NC(=O)[C@@H]1CCCN1C(=O)[C@H](CCCNC(=N)N)NC(=O)[C@@H](NC(=O)[C@@H](NC(=O)CNC(=O)[C@H](CC(C)C)NC(=O)[C@@H]1CCCN1C(=O)[C@H](CC(=O)O)NC(=O)[C@H](CO)NC(=O)[C@H](C)NC(=O)[C@H](CCSC)NC(=O)[C@@H]1CCCN1C(C)=O)C(C)C)C(C)C)C(=O)NCCC(=O)N[C@@H](CCCCNC(=O)c1ccc(-c2c3ccc(=[N+](C)C)cc-3oc3cc(N(C)C)ccc23)c(C(=O)[O-])c1)C(N)=O)C(C)C)C(C)C [KB2-TAMRA] (I: Ac-PMASDPLGVVRPRARAK[βAla]K(X1)-NH2 / II: Ac-PMASDPLGVVRPRARA; amide I:17-II:C; N-terminus assumed)
fluorescence intensity in CaSki cells relative to HK-2 cells [5]: significantly lower fluorescence intensity | Pearson correlation coefficient (r) for overlap with DAPI [6]: 0.29 | fluorescence after Klotho knock-down by KL siRNA [7]: reduced the fluorescence

C=CCOC(=O)NCCCC[C@H](NC(=O)CCNC(=O)[C@H](CCCCNC(=O)[C@H](C)NC(=O)[C@H](CCCNC(=N)N)NC(=O)[C@H](C)NC(=O)[C@H](CCCNC(=N)N)NC(=O)[C@@H]1CCCN1C(=O)[C@H](CCCNC(=N)N)NC(=O)[C@@H](NC(=O)[C@@H](NC(=O)CNC(=O)[C@H](CC(C)C)NC(=O)[C@@H]1CCCN1C(=O)[C@H](CC(=O)O)NC(=O)[C@H](CO)NC(=O)[C@H](C)NC(=O)[C@H](CCSC)NC(=O)[C@@H]1CCCN1)C(C)C)C(C)C)NC(=O)[C@H](C)NC(=O)[C@H](CCCNC(=N)N)NC(=O)[C@H](C)NC(=O)[C@H](CCCNC(=N)N)NC(=O)[C@@H]1CCCN1C(=O)[C@H](CCCNC(=N)N)NC(=O)[C@@H](NC(=O)[C@@H](NC(=O)CNC(=O)[C@H](CC(C)C)NC(=O)[C@@H]1CCCN1C(=O)[C@H](CC(=O)O)NC(=O)[C@H](CO)NC(=O)[C@H](C)NC(=O)[C@H](CCSC)NC(=O)[C@@H]1CCCN1)C(C)C)C(C)C)C(N)=O [KB2] (I: H-PMASDPLGVVRPRARAK[βAla]K(Alloc)-NH2 / II: H-PMASDPLGVVRPRARA; amide I:17-II:C)
competition of mKlotho pull-down by KB2-Biotin ([2]; unlabeled peptide pre-incubated 15 min in lysate before KB2-Biotin, n=2): competed off
